SKKanGAS inh – SKKanGAS growth inhibition; S. pyogenes SKKanGAS, kanamycin growth, BacTiter-Glo, 6 h; inhibition, % at 7.5 µM; 1.3% of 300,000 active;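 active = mean replicate score, as percent of positive control median, at least 50; inconclusive = mean below 50 but one replicate at or above 50; inactive = mean and every replicate below 50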;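 also: strain carries kanamycin resistance gene driven by streptokinase promoter and grows in 40 µg/ml kanamycin; loss of luminescence reflects streptokinase promoter inhibition or plain growth inhibition; 0% = median of DMSO wells and 100% = positive control at its reference dose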
Mdm2-MdmX inh – human Mdm2/MdmX binding inhibition; O15151+Q00987; SaOS-2 split-luciferase Mdm2/MdmX complementation, luminescence; inhibition, % at 8 µM; 3% of 330,000 active;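 active = inhibition of at least 50% at 8 µM in the primary screen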
Target sequence (O15151 whole entry, looked up): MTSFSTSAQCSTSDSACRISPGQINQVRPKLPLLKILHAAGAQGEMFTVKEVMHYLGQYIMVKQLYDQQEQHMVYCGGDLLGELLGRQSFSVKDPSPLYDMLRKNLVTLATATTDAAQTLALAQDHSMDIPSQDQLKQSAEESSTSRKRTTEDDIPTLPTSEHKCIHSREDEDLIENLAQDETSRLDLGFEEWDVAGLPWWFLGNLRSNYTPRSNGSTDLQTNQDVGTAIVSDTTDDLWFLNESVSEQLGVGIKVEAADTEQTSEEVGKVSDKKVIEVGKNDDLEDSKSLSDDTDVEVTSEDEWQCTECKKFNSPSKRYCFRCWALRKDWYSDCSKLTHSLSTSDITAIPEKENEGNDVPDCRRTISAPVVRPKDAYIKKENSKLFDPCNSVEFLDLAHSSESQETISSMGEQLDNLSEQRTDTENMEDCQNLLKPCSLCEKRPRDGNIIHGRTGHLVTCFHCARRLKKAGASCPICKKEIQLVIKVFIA
Target sequence (Q00987 whole entry, looked up): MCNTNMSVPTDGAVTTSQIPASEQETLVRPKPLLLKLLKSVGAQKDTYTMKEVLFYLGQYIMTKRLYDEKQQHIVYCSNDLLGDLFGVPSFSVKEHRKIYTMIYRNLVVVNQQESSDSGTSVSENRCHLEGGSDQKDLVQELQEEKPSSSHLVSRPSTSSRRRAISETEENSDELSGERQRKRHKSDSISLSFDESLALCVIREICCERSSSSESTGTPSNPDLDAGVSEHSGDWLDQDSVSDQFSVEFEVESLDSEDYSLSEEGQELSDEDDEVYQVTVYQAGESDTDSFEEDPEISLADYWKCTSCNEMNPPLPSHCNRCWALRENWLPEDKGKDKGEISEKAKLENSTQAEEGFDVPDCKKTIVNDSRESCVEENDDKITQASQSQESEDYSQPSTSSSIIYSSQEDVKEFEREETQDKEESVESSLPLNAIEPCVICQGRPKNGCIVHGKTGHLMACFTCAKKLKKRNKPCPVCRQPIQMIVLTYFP
CSC inhib – blocks cancer stem cells; inhibition, % at 7.5 µM; 1.1% of 300,000 active; AID 2717; cancer stem cell-like cells viability, luminescence; in the data active = inhibition above about 75%; inconclusive = no clear call, values can overlap the other calls; tested in HMLE shEcad cells
T cruzi inh – blocks replication of Trypanosoma cruzi. inhibition, % (concentration not given with the values). T. cruzi beta-gal in NIH3T3, luminescence, 90 h. 1.4% of 300,000 active;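 active = mean inhibition across valid replicates above about 55%, limit read from the data; inconclusive = mean below that limit but half or more replicates reach it; inactive = mean below it, under half of replicates reach it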;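 also: signal also drops with host cell toxicity which is not excluded here; 0% = plate median of DMSO wells and 100% = zero luminescence signal; higher percent means less beta-gal luminescence so fewer parasites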
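System: mouse NIH/3T3 fibroblasts infected with β-gal-expressing T. cruzi Tulahuen C4 / Input: NIH/3T3 cells, 5,000 per well / Buffer or medium: Low-serum DMEM with 2% FBS / Probe or stimulus: 5000 reporter trypomastigotes per well / Schedule: ≥90 h infection period, 3 h prior cell attachment / Measured by: GalScreen luminescence, 60 min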
Beta cell apopt – beta cell apoptosis inhibition | INS-1E cytokine-induced death, ATP luminescence, 48 h; percent of positive-control rescue, neutral wells zero | protection from apoptosis, % (concentration not given with the values) | 0.8% of 300,000 active | AID 435005;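 active = Every replicate reaches about 75%, or at least half do and their mean reaches it too, limit read from the data; inconclusive = At least half of replicates reach the limit but their mean does not; inactive = Under half of replicates reach the limit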;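 also: 0% = cytokine-treated negative control wells and 100% = positive control rescue; higher means more ATP so stronger rescue from cytokine killing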
Lmaj promast – Leishmania major promastigote growth inhibition. AID 1063. inhibition, % at 10 µM. Leishmania major promastigotes, resazurin fluorescence viability. 9% of 200,000 active; in the data active = inhibition above about 50%;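 also: promastigotes grown with compound for 44 hours at 28 °C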
* hit, by the source's call; ? = inconclusive; · = not tested or not shown. A selection: hits, their analogues and other compounds. The true share with any hit is near 9.4%.

SMILES	SKKanGAS inh	Mdm2-MdmX inh	CSC inhib	T cruzi inh	Beta cell apopt	Lmaj promast
COc1cccc(NC(=O)c2cc(CN3C(=O)c4ccccc4C3=O)ccc2OC)c1	13	17	4	12	-3	89*
C(=N\Nc1ncnc2sc3c(c12)CCC3)/c1ccncc1	5	48	2	36	-1	66*
Cc1cccc(N2CCN(C(=O)C3CCN(S(=O)(=O)c4cccc5nsnc45)CC3)CC2C)c1 (stereo unspecified)	6	-6	0	4	0	51*
CCCN1CCN(CCCNC(=S)Nc2ccc(F)cc2)CC1	-2	-26	1	-12	2	3
Cc1cccc(C)c1-n1c(C)cc(/C=N\Nc2ccc([N+](=O)[O-])cn2)c1C	12	38	0	45	8	33
O=[N+]([O-])c1ccc(-c2ccn[nH]2)o1	8	-17	-3	68*	-2	42
Cc1ccc(OCCCCN2CCCC(C)C2)c([N+](=O)[O-])c1 (stereo unspecified)	4	0	40	13	-4	86*
C[C@]12C(=O)N(c3ccc(F)cc3)C(=O)N1[C@H]1c3ccccc3OC[C@@H]1[C@H]2c1ccccc1	·	22	-1	·	-1	·
CCc1ccc(OCC(=O)Nc2ncn[nH]2)cc1	-2	-11	15	1	-4	1
O=C(c1ccc(F)cc1)C1CCN(C(=O)c2c(F)cccc2F)CC1	10	11	-10	2	-5	·
OCCC1CN(Cc2nc(-c3ccc(F)cc3)cs2)CCN1CCc1ccccc1 (stereo unspecified)	5	-8	54	40	3	85*
O=C(Nc1ccccc1)Nc1cccc(-c2cn3cccnc3n2)c1	5	-28	-4	-13	10	31
O=C(NC(=S)Nc1ccc(CN2CCCCC2)cc1)c1cccc(OCc2ccccc2)c1	9	23	·	73*	·	84*
O=c1oc2ccccc2c2c1C(c1ccc(Cl)cc1)Nc1ccc3ccccc3c1-2 (stereo unspecified)	33	46	14	35	0	87*
COCCOC(=O)C1=C(C)NC(=O)N(C(C)=O)C1c1ccc(Cl)cc1 (stereo unspecified)	-2	12	·	-1	·	88*
Cc1onc(-c2c(F)cccc2Cl)c1C(=O)N(Cc1ccccc1)C(C)C	8	1	·	3	·	·
COc1ccc(NC(=O)CCN2C(=O)C3C4CCC(C4)C3C2=O)cc1 (stereo unspecified)	0	-19	-1	1	-11	57*
CCCNC(=O)c1c(N)n(-c2cccc(OC)c2)c2nc3ccccc3nc12	28	27	29	10	104*	27
Cc1ccc(F)cc1NC(=O)C12CC3CC(C1)CC(n1cnc([N+](=O)[O-])n1)(C3)C2	4	4	-9	48	1	67*
COc1ccc(C)cc1NC(=O)COC(=O)c1ccc2c(c1)OCCO2	·	6	·	·	-1	·
CC(=O)OCC1=C(C(=O)O)N2C(=O)C(NC(=O)C(C)Cn3nc(C)c(Cl)c3C)C2SC1 (stereo unspecified)	101*	17	-11	-15	-2	-8
CCc1ccc(C(=O)COC(=O)C(Cc2ccccc2)NC(=O)c2ccc(Cl)cc2)cc1 (stereo unspecified)	46	26	-7	-8	-6	75*
CCCn1cc(CN2CCC(n3nccc3NC(=O)CCOc3ccccc3)CC2)c(C)n1	3	-4	4	10	1	·
COc1cc(CNC(=O)c2cnc(C)cn2)cc(OC)c1	-1	4	-8	-5	·	·
COc1ccccc1C(=O)Nc1nnc(-c2ccc(Cl)cc2)o1	4	-26	-3	-5	1	·
SMILES	SKKanGAS inh	Mdm2-MdmX inh	CSC inhib	T cruzi inh	Beta cell apopt	Lmaj promast
COc1cc2nc(CN3CCN(S(=O)(=O)c4ccc(Cl)cc4)CC3)[nH]c(=O)c2cc1OC	-2	18	19	18	-12	2
O=c1c2sccc2nc(SCc2cc(=O)n3cc(Br)ccc3n2)n1Cc1ccccn1	4	-37	-9	2	3	55*
O=C(Nc1ccccc1)Nc1ccc(-n2ccc(C(F)(F)F)n2)cc1	2	-57	40	-34	116*	·
CCOc1ccccc1OC(=O)c1cc2ccccc2oc1=O	9	8	3	-3	-1	-1
Cc1ccc(S(=O)(=O)c2nc(S(C)(=O)=O)sc2N2CCC3(CC2)OCCO3)cc1	-1	2	-2	3	4	·
Cc1ccc(-n2nc3ccc(NC(=O)/C=C/c4ccco4)cc3n2)cc1	8	-103	11	-43	4	60*
O=C1CC2(CCN(C(=O)C3CC(=O)N(c4ccccc4)C3)CC2)Oc2ccccc21 (stereo unspecified)	0	20	-17	11	-3	·
COc1ccc(N(CC(=O)NCCC2=CCCCC2)S(=O)(=O)c2ccccc2)cc1OC	-4	15	-8	60*	1	73*
O=[N+]([O-])c1ccc(O)c2cccnc12	-19	5	1	2	-1	4
CCC1(C)Cc2c(sc3nc(NN)n(C)c(=O)c23)CO1 (stereo unspecified)	9	24	13	3	-3	95*
COc1cc(/C=C(/C(=O)c2cccs2)c2nc3ccccc3[nH]2)ccc1O	5	49	61	-15	83*	100*
CCOC(=O)C(C(=O)Nc1nccs1)C1CCCCC1 (stereo unspecified)	-6	7	2	-10	-5	52*
c1ccc(Nc2nc(NCC3CCCO3)c3ccccc3n2)cc1 (stereo unspecified)	-6	44	10	93*	31	99*
O=C(Nc1ccc(N2CCCC2)c(Cl)c1)c1cccnc1	11	-6	3	8	5	68*
COc1ccc(OC)c(S(=O)(=O)Nc2c(C)n(C)n(-c3ccccc3)c2=O)c1	-1	27	-22	-8	-6	·
COc1cnc(-c2ccccn2)nc1Oc1ccccc1	57*	-11	-1	-1	·	9
O=C(c1ccccc1)c1ccccc1N/C=C/c1nnnn1-c1ccccc1	2	-20	26	28	-3	54*
Cc1cccc(C(=O)NCC(=O)N2CCC2)c1	·	-7	·	·	-6	·
O=C1NC[C@@H](c2ccccc2)OC(=O)[C@H](Cc2ccc(F)cc2)C/C=C\C[C@H]1CC(=O)N(CCO)Cc1ccccc1	·	31	·	·	3	·
Cc1cc2ccccc2n1CCNC(=O)COc1ccccc1	11	20	5	58*	4	-4
Cc1ccc(-c2cccc(CN3CCN(C4CCN(C(C)C)CC4)C(CCO)C3)c2)o1 (stereo unspecified)	4	35	7	32	1	52*
CC1(C(=O)N/N=C/c2ccccc2)CC1(Cl)Cl (stereo unspecified)	-5	10	-8	0	-4	·
Cn1c(SCC(=O)NCC2CCCO2)ncc(C(=O)Nc2ccc(Cl)cc2)c1=O (stereo unspecified)	18	-16	26	-15	-5	·
CCOc1ccc(S(=O)(=O)N2CCCCC2)c(C)c1C	3	·	·	7	·	82*
Cc1cccc(/C=N/NC(=O)c2ccc3c(c2)OCCO3)c1O	91*	15	-20	45	94*	·
O=C(NCc1cccc(C(F)(F)F)c1)C1CC(c2ccc(C(F)(F)F)cc2)=NO1 (stereo unspecified)	10	43	14	-10	-3	·

Assay outcomes as filed in PubChem.
